Inhibition data for four compounds are collected here from ChEMBL document CHEMBL3085721, “Nonhydrolyzable ATP analogues as selective inhibitors of human NPP1: a combined computational/experimental study” (J Med Chem, 2013).

In general, inhibition refers to the relative decrease from the control value, in per cent.

Assay [1] concerns the target T1, Ectonucleoside triphosphate diphosphohydrolase 3 (Homo sapiens) (UniProt O75355).
T1 sequence (whole entry): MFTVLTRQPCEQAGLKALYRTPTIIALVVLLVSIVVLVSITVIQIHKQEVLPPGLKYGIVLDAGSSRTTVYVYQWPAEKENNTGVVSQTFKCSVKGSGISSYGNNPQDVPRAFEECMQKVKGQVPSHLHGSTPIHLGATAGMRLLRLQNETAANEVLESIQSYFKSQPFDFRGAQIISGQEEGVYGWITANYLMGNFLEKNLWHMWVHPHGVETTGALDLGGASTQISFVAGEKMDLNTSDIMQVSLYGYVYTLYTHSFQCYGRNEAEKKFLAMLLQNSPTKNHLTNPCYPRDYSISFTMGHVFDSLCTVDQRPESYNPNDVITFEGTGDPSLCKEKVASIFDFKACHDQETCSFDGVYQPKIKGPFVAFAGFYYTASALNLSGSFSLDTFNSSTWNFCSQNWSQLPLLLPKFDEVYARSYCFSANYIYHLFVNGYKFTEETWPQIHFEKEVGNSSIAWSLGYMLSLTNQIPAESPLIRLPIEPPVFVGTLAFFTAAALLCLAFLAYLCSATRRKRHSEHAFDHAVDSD
Put plainly: Inhibition of human NTPDase3 assessed as amount of inorganic phosphate released using ATP as the substrate preincubated at 100 uM for 3 mins before substrate addition after 15 mins by malachite green reagent method. The gist of the method: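 Crude extracts of COS-7 cells transiently transfected with human NTPDase1, -2, -3 or -8, preincubated 3 min at 37 °C in Tris-Ringer medium pH 7.4 with analogue (final 100 μM). Started with 100 μM ATP, stopped after 15 min with malachite green; released Pi read at 630 nm. ATP alone set as 100%. Mean ± SD of 3−6 experiments in triplicate.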

Assay [2] deals with T2, Ectonucleotide pyrophosphatase/phosphodiesterase family member 3 (Homo sapiens) (UniProt O14638).
T2 sequence (whole entry): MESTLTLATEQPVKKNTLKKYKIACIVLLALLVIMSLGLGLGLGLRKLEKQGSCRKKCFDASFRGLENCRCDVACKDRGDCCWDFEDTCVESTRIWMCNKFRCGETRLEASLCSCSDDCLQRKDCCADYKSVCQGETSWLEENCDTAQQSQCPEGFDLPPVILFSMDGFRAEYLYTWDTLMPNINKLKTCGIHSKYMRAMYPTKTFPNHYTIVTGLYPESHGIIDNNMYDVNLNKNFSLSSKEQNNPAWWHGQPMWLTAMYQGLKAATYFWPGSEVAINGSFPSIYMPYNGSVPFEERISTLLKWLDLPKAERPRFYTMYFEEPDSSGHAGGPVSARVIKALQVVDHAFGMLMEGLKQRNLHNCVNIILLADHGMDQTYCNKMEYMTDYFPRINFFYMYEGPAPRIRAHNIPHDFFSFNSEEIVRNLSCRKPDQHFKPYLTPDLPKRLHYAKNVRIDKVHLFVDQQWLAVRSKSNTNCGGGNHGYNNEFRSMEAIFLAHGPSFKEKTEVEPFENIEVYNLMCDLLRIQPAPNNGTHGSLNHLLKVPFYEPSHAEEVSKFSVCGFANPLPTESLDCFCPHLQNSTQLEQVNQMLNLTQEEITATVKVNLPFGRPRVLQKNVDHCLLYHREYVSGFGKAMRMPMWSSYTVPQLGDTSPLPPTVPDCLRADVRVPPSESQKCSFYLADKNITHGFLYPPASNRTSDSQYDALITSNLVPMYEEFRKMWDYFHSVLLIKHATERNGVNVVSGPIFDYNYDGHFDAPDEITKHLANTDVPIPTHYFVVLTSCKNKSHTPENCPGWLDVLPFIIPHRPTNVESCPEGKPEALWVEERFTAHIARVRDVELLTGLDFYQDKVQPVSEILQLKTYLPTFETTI
Kind of assay: Inhibition of NPP3 in human HTB-85 cells assessed as production of p-nitrophenol using pnp-TMP at 100 uM measured after 20 mins by spectrophotometry. The class given is cell-based. The gist of the method: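 Intact osteocarcinoma HTB85 (SaOS-2) cells in 24-well plates, 0.5 mL incubation mixture, analogue and pnp-TMP each at 100 μM. After 20 min an aliquot was read for p-nitrophenol at 410 nm. Substrate alone set as 100%. Mean ± SD of three experiments in triplicate.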

The target of assay [3] is T3, Ectonucleotide pyrophosphatase/phosphodiesterase family member 1 (Homo sapiens) (UniProt P22413).
T3 sequence (whole entry): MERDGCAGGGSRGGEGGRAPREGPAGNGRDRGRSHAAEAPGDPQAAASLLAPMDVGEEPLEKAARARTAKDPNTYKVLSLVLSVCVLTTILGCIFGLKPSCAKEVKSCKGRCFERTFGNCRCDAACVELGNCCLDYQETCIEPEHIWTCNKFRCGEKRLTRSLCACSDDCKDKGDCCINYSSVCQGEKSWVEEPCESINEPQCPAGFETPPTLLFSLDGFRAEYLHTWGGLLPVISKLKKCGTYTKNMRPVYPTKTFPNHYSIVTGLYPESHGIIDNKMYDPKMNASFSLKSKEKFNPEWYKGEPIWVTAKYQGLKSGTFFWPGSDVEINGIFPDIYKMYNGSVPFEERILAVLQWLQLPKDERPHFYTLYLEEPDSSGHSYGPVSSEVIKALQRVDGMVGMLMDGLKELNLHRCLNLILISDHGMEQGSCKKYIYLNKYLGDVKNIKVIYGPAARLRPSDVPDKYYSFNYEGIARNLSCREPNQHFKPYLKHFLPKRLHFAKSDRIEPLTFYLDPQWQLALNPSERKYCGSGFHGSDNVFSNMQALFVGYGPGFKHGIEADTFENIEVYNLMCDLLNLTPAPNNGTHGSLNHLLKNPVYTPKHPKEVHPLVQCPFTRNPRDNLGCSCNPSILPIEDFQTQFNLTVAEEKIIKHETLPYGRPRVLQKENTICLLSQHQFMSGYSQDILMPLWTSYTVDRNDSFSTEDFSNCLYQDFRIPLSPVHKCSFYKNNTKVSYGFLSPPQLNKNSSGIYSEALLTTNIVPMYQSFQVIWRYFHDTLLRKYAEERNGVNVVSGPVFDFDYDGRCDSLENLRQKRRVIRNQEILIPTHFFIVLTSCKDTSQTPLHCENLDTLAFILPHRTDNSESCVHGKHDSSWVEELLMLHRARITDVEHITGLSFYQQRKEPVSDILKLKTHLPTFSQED
Kind of assay: Competitive inhibition of human NPP1 expressed in COS7 cells assessed as production of p-nitrophenol using pnp-TMP as the substrate preincubated at 25 to 100 uM for 3 mins before substrate addition measured after 15 mins by Dixon/Cornish Bowden method. The class given is cell-based. Conditions: COS-7. In short, it runs like this:
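Crude protein extract from COS-7 cells transiently transfected with human NPP1 (sonicated, debris cleared at 300g), preincubated 3 min at 37 °C with inhibitor (0, 25, 50, 100 μM) in 1 mM CaCl2, 140 mM NaCl, 5 mM KCl, 50 mM Tris pH 8.5. pnp-TMP (25, 50, 100 μM) added; p-nitrophenol read at 410 nm after 15 min. Ki,app and inhibition type from Dixon and Cornish-Bowden plots, three independent experiments.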

The structures appear in SMILES notation. Calls of active or inactive are those of the source. The calls are words filed in the database; no cut-off is given here. Some results are limits rather than exact numbers.

Take `B[P@](=O)(OC[C@H]1O[C@@H](n2cnc3c(N)ncnc32)[C@H](O)[C@@H]1O)OP(=O)(O)CP(=O)(O)O`: the inhibition in assay [1] was below 18%; in assay [2] it was 41%. In addition, the inhibition entry in assay [3] is “Active”.
Turning to `CSc1nc(N)c2ncn([C@@H]3O[C@H](COP(=O)(O)C(F)(F)P(=O)(O)O)[C@@H](O)[C@H]3O)c2n1`, the inhibition in assay [1] is below 18%; in assay [2] it was 41%. In addition, the inhibition entry in assay [3] is “Active”.
As for `B[P@@](=O)(OC[C@H]1O[C@@H](n2cnc3c(N)ncnc32)[C@H](O)[C@@H]1O)OP(=O)(O)CP(=O)(O)O`, the inhibition in assay [1] is below 18%; in assay [2], 90%. For the same compound, the inhibition result in assay [3] was “Active”.
For `B[P@](=O)(OC[C@H]1O[C@@H](n2cnc3c(N)nc(SC)nc32)[C@H](O)[C@@H]1O)OP(=O)(O)CP(=O)(O)O`, the inhibition was below 18% in assay [1] and 90% in assay [2]. Moreover, the inhibition entry in assay [3] is “Active”.
